Data on 31 molecules can be found in ChEMBL document CHEMBL1795202, “An investigation of phenylthiazole antiflaviviral agents” (Bioorg Med Chem, 2011).

As usually defined, the inhibition is the drop in the measured response relative to a control, in per cent. As usually defined, the GI50 is the concentration that inhibits growth by half. For orientation: EC50 means the concentration giving half of the maximal effect.

The test system of data set [1] is Yellow fever virus. As to the kind of experiment: Antiviral activity against luciferase reporting full length Yellow fever virus infected in BHK15 cells assessed as reduction in virus infectivity ncubated at 50 uM at 37 degC for 36 hrs by luciferase reporter gene assay. Format: functional. The conditions noted are these: BHK15, 36 h.
Data set [2] is described as follows: Toxicity against uninfected BHK cells assessed as growth inhibition incubated at 37 degC for 36 hrs by XTT assay. Particulars: hamster. Format: cell-based, Mesocricetus auratus. The gist of the method:
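Confluent BHK-15 cells were exposed to serial dilutions of compound (DMSO stocks) for ~36 h at 37 °C, 5% CO2. Medium was then replaced, and XTT substrate was added for 2 h at 37 °C before reading OD450. Values were compared with 1% DMSO-treated cells to calculate GI50.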

For data set [3], the system named is Yellow fever virus. Briefly: microbe, parasite or virus in culture. Format: functional, organism-based. The conditions noted are these: BHK15, 36 h.
A short description of data set [4]: Therapeutic index, ratio of GI50 for uninfected BHK cells to EC50 for luciferase reporting full length Yellow fever virus. The conditions noted are these: hamster, read-out: TI. The data set is classed as cell-based. The method in brief: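 TI is GI50 in uninfected BHK cells (XTT, ~36 h) divided by EC50. EC50 was estimated by nonlinear regression against DMSO-treated infected cells.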

Data set [5] addresses T1, Luciferin 4-monooxygenase (Luciola lateralis) (UniProt Q01158).
T1 sequence (whole entry): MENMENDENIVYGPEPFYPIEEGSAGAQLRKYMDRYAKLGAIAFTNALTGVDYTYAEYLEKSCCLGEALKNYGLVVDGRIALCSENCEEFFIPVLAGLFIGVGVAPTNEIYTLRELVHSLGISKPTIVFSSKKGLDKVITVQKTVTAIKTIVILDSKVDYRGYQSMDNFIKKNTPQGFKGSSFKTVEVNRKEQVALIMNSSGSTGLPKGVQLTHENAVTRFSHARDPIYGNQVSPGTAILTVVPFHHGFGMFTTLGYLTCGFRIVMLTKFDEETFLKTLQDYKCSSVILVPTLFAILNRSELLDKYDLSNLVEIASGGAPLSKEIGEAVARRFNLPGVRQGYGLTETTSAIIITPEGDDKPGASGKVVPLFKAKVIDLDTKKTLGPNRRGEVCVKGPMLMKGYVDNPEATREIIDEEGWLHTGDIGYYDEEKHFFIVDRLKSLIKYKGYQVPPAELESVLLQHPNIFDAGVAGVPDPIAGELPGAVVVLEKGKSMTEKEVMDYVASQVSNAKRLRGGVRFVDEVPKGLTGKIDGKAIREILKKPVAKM
Briefly: Inhibition of firefly luciferase expressed in BHK15 cells transfected with luciferase-pcDNA3 incubated at 37 degC for 20 hrs by luciferase reporter gene assay. The data set is classed as cell-based. The conditions noted are these: Aquatica lateralis. The gist of the method:
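BHK-15 cells grown to confluency, transfected with firefly luciferase-pcDNA3 plasmid by Lipofectamine; complexes removed at 3 h and replaced with medium holding serial compound dilutions from DMSO stock; 37 °C, 5% CO2, 20 h. Cells lysed and luminescence read with firefly luciferase substrate; signal compared with 1% DMSO-treated cells. Controls: uninfected, infected, DMSO-treated.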
In general terms: Reporter assays use an easily measured gene product as a stand-in for the process of interest.

Molecules are shown by their SMILES. Calls of active or inactive are those of the source. The calls are words filed in the database; no cut-off is given here.

For the molecule `COC(=O)c1sc(-c2ccccc2)nc1C(Br)Br`, the inhibition at 50 µM in the data set on Yellow fever virus [1] is under 50%.
As to `CCCCCc1ccc(-c2nc(C)c(C(=O)OC)s2)cc1`, in the data set on Yellow fever virus [1], the inhibition at 50 µM was determined as 98.6%. Moreover, the GI50 at 36 h in data set [2] came to 41.5 µM. Moreover, the response in the data set on Yellow fever virus [3] was half-maximal at 38.9 µM (EC50). Also, in data set [4], the selectivity ratio was found to be 1.1.
Taken in the same sequence, the figures for `COC(=O)c1sc(-c2ccc(C(F)(F)F)cc2)nc1C(Br)Br` were 91%, 262 µM, 10.6 µM and 26.
Consider `CCCCc1ccc(-c2nc(C)c(C(=O)OC)s2)cc1`, for which the inhibition at 50 µM in the data set with Yellow fever virus [1] was determined as 91.9%. In data set [2], the GI50 at 36 h was determined as 63.1 µM. Also, in the data set with Yellow fever virus [3], the EC50 turned out to be 2.8 µM. In data set [4], the selectivity ratio amounted to 22.
With `CCCCc1ccc(-c2nc(C)c(C(=O)SC)s2)cc1`, in the data set on Yellow fever virus [1], the inhibition at 50 µM was 94.1%. The GI50 at 36 h in data set [2] stood at 46.5 µM. In the data set on Yellow fever virus [3], the EC50 amounted to 45.6 µM. The selectivity ratio in data set [4] was 1.
For `COC(=O)c1sc(-c2cccc(Br)c2)nc1C(Br)Br`, the inhibition at 50 µM in the data set on Yellow fever virus [1] worked out at 93%. The GI50 at 36 h in data set [2] amounted to 26.5 µM. The molecule also had an EC50 with Yellow fever virus [3] of 26 µM. Also, the selectivity ratio in data set [4] was 1.
In the case of `COC(=O)c1sc(Cc2ccc(Cl)cc2)nc1C`, the inhibition at 50 µM in the data set on Yellow fever virus [1] was -6.5%.
Consider `COC(=O)c1sc(-c2ccc(Br)cc2)nc1C(Br)Br`, for which, in the data set with Yellow fever virus [1], the inhibition at 50 µM worked out at 81.9%. In addition, in data set [2], the concentration for 50% growth inhibition (GI50) at 36 h was 408 µM. This molecule returned an EC50 in the data set on Yellow fever virus [3] of 3.3 µM. In addition, the selectivity ratio in data set [4] was found to be 121.
For `COC(=O)c1sc(-c2ccccc2F)nc1C(Br)Br`, the inhibition at 50 µM with Yellow fever virus [1] is under 50%.
As to `COC(=O)c1sc(-c2ccc(C(C)(C)C)cc2)nc1C`, the inhibition at 50 µM in the data set on Yellow fever virus [1] was under 50%.
In the case of `COC(=O)c1sc(-c2ccccc2Br)nc1C(Br)Br`, the inhibition at 50 µM in the data set on Yellow fever virus [1] is under 50%.
Take `COC(=O)c1sc(-c2ccc(Cl)c(Cl)c2)nc1C(Br)Br`: the inhibition at 50 µM with Yellow fever virus [1] worked out at 42.2%.
Consider `COC(=O)c1sc(-c2ccc(F)cc2)nc1C`, for which the inhibition at 50 µM with Yellow fever virus [1] is under 50%.
For the molecule `COC(=O)c1sc(-c2ccc(OC)cc2)nc1C(Br)Br`, the inhibition at 50 µM in the data set on Yellow fever virus [1] was under 50%.
With `COC(=O)c1sc(-c2ccccc2Cl)nc1C`, in the data set with Yellow fever virus [1], the inhibition at 50 µM was under 50%.
On to `COC(=O)c1sc(Cc2ccccc2)nc1C`, for which the inhibition at 50 µM in the data set on Yellow fever virus [1] is -23.8%.
On to `COC(=O)c1sc(-c2ccc(Cl)c(Cl)c2)nc1C`, for which the inhibition at 50 µM in the data set on Yellow fever virus [1] is -8.2%.
`COC(=O)c1sc(-c2ccccc2Br)nc1C`: the inhibition at 50 µM in the data set on Yellow fever virus [1] was under 50%.
Same read-out and setting: for `COC(=O)c1sc(-c2ccc(OC)cc2)nc1C` the value was under 50%.
In the case of `Nc1ccccc1SCc1csc(-c2ccc(Cl)cc2)n1`, in data set [2], the GI50 at 36 h was determined as 61 µM. In data set [4], the selectivity ratio came to 2.
Turning to `COC(=O)c1sc(-c2ccccc2Cl)nc1C(Br)Br`, the inhibition at 50 µM in the data set on Yellow fever virus [1] was under 50%.
Turning to `CCCCc1ccc(-c2nc(C)c(C(C)=O)s2)cc1`, the inhibition at 50 µM in the data set on Yellow fever virus [1] came to 99.8%. Besides, the GI50 at 36 h in data set [2] was determined as 59.4 µM. The molecule also registered a concentration for a half-maximal effect (EC50) in the data set with Yellow fever virus [3] of 10.1 µM. Moreover, the selectivity ratio in data set [4] was determined as 6.
In the case of `CCCCc1ccc(-c2nc(C)c(C(=O)O)s2)cc1`, the inhibition at 50 µM in the data set on Yellow fever virus [1] came out at 83.2%. Further, the concentration for 50% growth inhibition (GI50) at 36 h in data set [2] stood at 366 µM. The same molecule had an EC50 in the data set on Yellow fever virus [3] of 203 µM.
With `COC(=O)c1sc(-c2ccc(Br)cc2)nc1C`, in the data set on Yellow fever virus [1], the inhibition at 50 µM is under 50%.
Turning to `CCCc1ccc(-c2nc(C)c(C(=O)OC)s2)cc1`, in the data set with Yellow fever virus [1], the inhibition at 50 µM was 83.2%. Also, the concentration for 50% growth inhibition (GI50) at 36 h in data set [2] was determined as 499 µM. Also, in the data set with Yellow fever virus [3], the EC50 is 34.3 µM. In data set [4], the selectivity ratio came to 12.
As for `COC(=O)c1sc(-c2ccc3ccccc3c2)nc1C(Br)Br`, in the data set with Yellow fever virus [1], the inhibition at 50 µM amounted to 26%.
As for `COC(=O)c1sc(-c2ccccc2F)nc1C`, in the data set on Yellow fever virus [1], the inhibition at 50 µM is under 50%.
On to `CCCCc1ccc(-c2nc(C)c(/C(C)=N/NC(=N)N)s2)cc1`, for which the inhibition at 50 µM in the data set with Yellow fever virus [1] is 99.2%. In addition, in data set [2], the GI50 at 36 h came out at 353 µM. In the data set with Yellow fever virus [3], this molecule had an EC50 of 2.4 µM. Moreover, the selectivity ratio in data set [4] was found to be 147. In addition, the inhibition result in data set [5] is “inactive”.
As to `COC(=O)c1sc(-c2ccc(F)cc2)nc1C(Br)Br`, the inhibition at 50 µM in the data set with Yellow fever virus [1] was under 50%.
With `COC(=O)c1sc(-c2cccc(Br)c2)nc1C`, in the data set on Yellow fever virus [1], the inhibition at 50 µM is under 50%.
For the molecule `COC(=O)c1sc(-c2ccccc2)nc1C`, the inhibition at 50 µM in the data set on Yellow fever virus [1] is under 50%.
